The test system of experiment [1] is Human immunodeficiency virus 1. Nature of the experiment: Antiviral activity against NRTI-resistant Human immunodeficiency virus 1 7295-1 harboring reverse transcriptase D67N, K70R, T215F, K219Q, M184V and T69N mutant infected in human TZM-bl cells assessed as reduction in relative luminescence units after 48 hrs by luciferase reporter gene assay. The class given is functional, organism-based. The following applies: Human immunodeficiency virus 1, 7295-1, TZM-bl. A digest of the protocol:
(§1)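 Panel of eleven NRTI-resistant strains from the NIH Reagent Program plus wild-type NL4-3; highest concentration tested 40,000 nM. EC50 = concentration inhibiting HIV by 50%, averaged from at least two separate experiments.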

Experiment [2] deals with Human immunodeficiency virus 1. Nature of the experiment: Antiviral activity against NRTI-resistant Human immunodeficiency virus 1 35764-2 harboring reverse transcriptase V75I, F77L, F116Y and Q151M mutant infected in human TZM-bl cells assessed as reduction in relative luminescence units after 48 hrs by luciferase reporter gene assay. The class given is functional, organism-based. Particulars: Human immunodeficiency virus 1, 35764-2, TZM-bl. A digest of the protocol:
as §1
Background: Reporter assays use an easily measured gene product as a stand-in for the process of interest.

Experiment [3] is described as follows: Cytotoxicity activity against human ACH2 by CellTiter-Glo luminescent cell viability assay. The following applies: ACH-2. A digest of the protocol:
(§2)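 CellTiter-Glo luminescent viability assay quantifying ATP in metabolically active cells; PBMC were PHA-activated. Highest concentration tested 140 μM. IC50 = concentration inhibiting cell growth by 50%, averaged from at least three separate experiments.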
(ATP-based viability assays read luminescence as a measure of living cells.)

The subject of experiment [4] is Human immunodeficiency virus 1. Nature of the experiment: Antiviral activity against NRTI-resistant Human immunodeficiency virus 1 56252-1 harboring reverse transcriptase K70R, V75I, F77L, F116Y, Q151M and K65R mutant infected in human TZM-bl cells assessed as reduction in relative luminescence units after 48 hrs by luciferase reporter gene assay. Type of experiment: functional, organism-based. The following applies: Human immunodeficiency virus 1, 56252-1, TZM-bl. A digest of the protocol:
as §1

Experiment [5] deals with Human immunodeficiency virus 1. Nature of the experiment: Antiviral activity against NRTI-resistant Human immunodeficiency virus 1 29129-2 harboring reverse transcriptase M41L, D67N, L210W, T215Y and M184V mutant infected in human TZM-bl cells assessed as reduction in relative luminescence units after 48 hrs by luciferase reporter gene assay. Particulars: Human immunodeficiency virus 1, 29129-2, TZM-bl. Type of experiment: functional, organism-based. The method in brief: as §1

Experiment [6] has as its system Human immunodeficiency virus 1. The experiment can be described thus: Antiviral activity against Human immunodeficiency virus 1 NL4-3 infected in human TZM-bl cells assessed as reduction in relative luminescence units after 48 hrs by luciferase reporter gene assay. Particulars: Human immunodeficiency virus 1, NL4-3, TZM-bl. Type of experiment: functional, organism-based.

The test system of a further experiment is HEK-293T. The experiment can be described thus: Cytotoxicity activity against human 293T by CellTiter-Glo luminescent cell viability assay. Type of experiment: cell-based. A digest of the protocol:
as §2

Experiment [7] has as its system Human immunodeficiency virus 1. Nature of the experiment: Antiviral activity against NRTI-resistant Human immunodeficiency virus 1 10076-4 harboring reverse transcriptase M41L, T215Y and M184V mutant infected in human TZM-bl cells assessed as reduction in relative luminescence units after 48 hrs by luciferase reporter gene assay. The class given is functional, organism-based. The following applies: Human immunodeficiency virus 1, 10076-4, TZM-bl. A digest of the protocol: as §1

Experiment [8] deals with Human immunodeficiency virus 1. Nature of the experiment: Antiviral activity against NRTI-resistant Human immunodeficiency virus 1 7303-3 harboring reverse transcriptase M41L, D67N, L210W, T215Y, T69D, E44D and V118I mutant infected in human TZM-bl cells assessed as reduction in relative luminescence units after 48 hrs by luciferase reporter gene assay. The following applies: Human immunodeficiency virus 1, 7303-3, TZM-bl. Type of experiment: functional, organism-based. A digest of the protocol:
as §1

The test system of experiment [9] is Human immunodeficiency virus 1. The experiment can be described thus: Antiviral activity against NRTI-resistant Human immunodeficiency virus 1 6463-13 harboring reverse transcriptase M41L, D67N, L210W, T215Y, M184V and V118I mutant infected in human TZM-bl cells assessed as reduction in relative luminescence units after 48 hrs by luciferase reporter gene assay. Particulars: Human immunodeficiency virus 1, 6463-13, TZM-bl. Type of experiment: functional, organism-based. A digest of the protocol:
as §1

In experiment [10] the test system is Human immunodeficiency virus 1. Nature of the experiment: Antiviral activity against […] infected in human TZM-bl cells assessed as reduction in relative luminescence units after 48 hrs by luciferase reporter gene assay. Type of experiment: functional, organism-based. The following applies: Human immunodeficiency virus 1, NL4-3, TZM-bl. The method in brief: as §1

Experiment [11] concerns Human immunodeficiency virus 1. The experiment can be described thus: Antiviral activity against NRTI-resistant Human immunodeficiency virus 1 1617-1 harboring reverse transcriptase K70G, M184V, T69K, V75I, F77L, F116Y and Q151M mutant infected in human TZM-bl cells assessed as reduction in relative luminescence units after 48 hrs by luciferase reporter gene assay. Type of experiment: functional, organism-based. Particulars: Human immunodeficiency virus 1, 1617-1, TZM-bl. A digest of the protocol: as §1

Experiment [12] deals with Human immunodeficiency virus 1. The experiment can be described thus: Antiviral activity against NNRTI-resistant Human immunodeficiency virus 1 RTMDR infected in human TZM-bl cells assessed as reduction in relative luminescence units after 48 hrs by luciferase reporter gene assay. The class given is functional, organism-based.
Experiment [13] has as its system Human immunodeficiency virus 1. The experiment can be described thus: Antiviral activity against NRTI-resistant Human immunodeficiency virus 1 7324-1 harboring reverse transcriptase M41L, D67N, K70R, T215F, K219E and T69N mutant infected in human TZM-bl cells assessed as reduction in relative luminescence units after 48 hrs by luciferase reporter gene assay. The class given is functional, organism-based. The following applies: Human immunodeficiency virus 1, 7324-1, TZM-bl. The method in brief: as §1

Experiment [14] has as its system Human immunodeficiency virus 1. Nature of the experiment: Antiviral activity against vesicular stomatitis virus G-pseudotyped Human immunodeficiency virus 1 NL4-3 infected in human MT2 cells assessed as inhibition of viral replication after 48 hrs by luciferase activity reporter gene assay. Type of experiment: functional, organism-based. The method in brief:
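Pseudovirus made by Ca3(PO4)2 co-transfection of 293 cells with env-deficient pNL4-3.luc.R−E− and VSV-G plasmid; supernatant harvested 48 h, 0.45 μm filtered. MT-2 cells (1.2×10⁵/well) pre-incubated with compound 15 min, then infected; solvent-only control. After 48 h cells lysed and luciferase measured; EC50 from dose-dependent inhibition, averaged from at least two experiments.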

The subject of another experiment is HepG2. The experiment can be described thus: Cytotoxicity activity against human HepG2 by CellTiter-Glo luminescent cell viability assay. The class given is cell-based. The method in brief:
as §2

Experiment [15] concerns Human immunodeficiency virus 1. The experiment can be described thus: Antiviral activity against NRTI-resistant Human immunodeficiency virus 1 7324-4 harboring reverse transcriptase M41L, K70R, T215F and K219E mutant infected in human TZM-bl cells assessed as reduction in relative luminescence units after 48 hrs by luciferase reporter gene assay. The class given is functional, organism-based. The following applies: Human immunodeficiency virus 1, 7324-4, TZM-bl. The method in brief: as §1

Experiment [16] deals with Human immunodeficiency virus 1. The experiment can be described thus: Antiviral activity against Human immunodeficiency virus 1 NL4-3 harboring reverse transcriptase K101E mutant infected in human TZM-bl cells assessed as reduction in relative luminescence units after 48 hrs by luciferase reporter gene assay. The class given is functional, organism-based. Particulars: Human immunodeficiency virus 1, NL4-3, TZM-bl.

Experiment [17] is described as follows: Cytotoxicity activity against human TZM-bl by CellTiter-Glo luminescent cell viability assay. The class given is cell-based. A digest of the protocol: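 Viable TZM-bl cells (HeLa-derived) quantified by luminescent ATP read-out after exposure to compound, tested up to a top concentration of 140 μM. IC50 taken as the concentration that inhibits cell growth by 50%, averaged from at least three separate experiments.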

The subject of a further experiment is PBMC. The experiment can be described thus: Cytotoxicity activity against human PBMC by CellTiter-Glo luminescent cell viability assay. The class given is cell-based. A digest of the protocol:
as §2

In experiment [18] the test system is Human immunodeficiency virus 1. Nature of the experiment: Antiviral activity against NRTI-resistant Human immunodeficiency virus 1 4755-5 harboring reverse transcriptase M41L, D67N, L210W, T215Y, M184V, T69D, E44D and V118I mutant infected in human TZM-bl cells assessed as reduction in relative luminescence units after 48 hrs by luciferase reporter gene assay. The following applies: Human immunodeficiency virus 1, 4755-5, TZM-bl. Type of experiment: functional, organism-based. A digest of the protocol:
as §1

The subject of a further experiment is MT4. The experiment can be described thus: Cytotoxicity activity against human MT4 by CellTiter-Glo luminescent cell viability assay. The class given is cell-based. The method in brief:
as §2

EC50 and IC50 data for three compounds are collected here from ChEMBL document CHEMBL1821682, “Synthesis of new 2'-deoxy-2'-fluoro-4'-azido nucleoside analogues as potent anti-HIV agents” (Eur J Med Chem, 2011).

By EC50 is commonly meant the concentration needed to bring the measured effect to its halfway point. In general, IC50 refers to the midpoint of a concentration-inhibition curve. Low values mean greater potency, high ones weaker potency. Take `[N-]=[N+]=N[C@]1(CO)O[C@@H](n2ccc(N)nc2=O)[C@@H](F)[C@@H]1O`: the concentration for a half-maximal effect (EC50) in experiment [1] was over 40000 nM; in experiment [2], 0.42 nM; in experiment [4] it was 0.525 nM; in [5] it was over 40000 nM; in [6], 0.086 nM; in experiment [7] it was over 40000 nM. The 50% effective concentration (EC50) was 0.56 nM in experiment [8]; over 40000 nM in [9]; 0.318 nM in [10]; 32.2 nM in [11]; 0.11 nM in [12]; 0.595 nM in experiment [13]. The concentration for a half-maximal effect (EC50) was 0.13 nM in [14] (mt2), 0.735 nM in [15], 0.15 nM in experiment [16] and over 40000 nM in experiment [18]. Moreover, the IC50 in [3] is 110 nM; with HEK-293T, over 140000 nM; in the experiment with HepG2, over 140000 nM; in experiment [17] it was over 140000 nM; in the experiment with PBMC, 150 nM; in the experiment on MT4, 120 nM.

As to `[N-]=[N+]=N[C@]1(CO)O[C@@H](n2ccc(N)nc2=O)[C@@H](F)[C@@H]1O` [RO-0622], the EC50 in [14] (mt2) stood at 0.3 nM.

For the compound `Cc1cn([C@H]2C[C@H](N=[N+]=[N-])[C@@H](CO)O2)c(=O)[nH]c1=O` [ZIDOVUDINE], in [14] (Human immunodeficiency virus 1, NL4-3, MT2, 48 h), the half-maximal effective concentration (EC50) amounted to 47 nM.
